Source: publication PMC10630944 (Molecular Pharmaceutics, 2023)

Legend:
[1] = In vitro stability in mouse serum; type: in vitro ADME; details: room temperature, 24 h of incubation, iTLC, average of three independent samples
H446 cells [2] = assay: Cellular uptake / binding ratio, H446 cells; type: cell-based, human
In short: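 Cells were grown in RPMI-1640 with 10% FCS at 37 °C and 5% CO2. Suspensions of 5 × 10^6 cells in PBS, in low-bind tubes, got 3.7 kBq and were agitated at 37 °C for 1, 3 or 6 h. Cells were then pelleted and rinsed twice with ice-cold PBS, and pellets and pooled supernatant/washes were gamma-counted. Parallel tubes held unlabeled peptide as blocker for nonspecific binding. Three independent experiments were run in triplicate.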

A549 cells [3] = assay: In vitro cytotoxicity; type: cell-based, human; details: 24 h exposure, low-level SSTR2 A549 cells
H446 cells [4] = assay: DNA damage, γH2AX imaging and Western blot, H446 cells; type: cell-based, human
In short: (§1)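 Cells (5 × 10^4/well) were exposed for 2 h to PBS, unlabeled peptide, free 211At or test compound (1.85, 3.7, 18.5, 37 kBq), then recovered 24 h in fresh medium. For imaging, cells were fixed, permeabilized and stained with mouse anti-γH2AX (1:800). For blotting, RIPA lysates (BCA-normalized) were run on 10% SDS-PAGE and transferred to PVDF. Blocking was 5% milk for 1 h, anti-γH2AX was applied at 4 °C for 12 h, with ECL detection and GAPDH as loading control.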

A549 cells [5] = assay: DNA damage, γH2AX imaging and Western blot, A549 cells; type: cell-based, human
In short: as §1

[6] = Biodistribution in SCLC tumor-bearing BALB/c nude mice; type: in vivo
In short: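 H446 cells (1 × 10^7 in 0.2 mL PBS) implanted subcutaneously in left shoulder of male nude mice, 4–5 weeks, 20 ± 1 g. 211At-labelled test compound or free 211At (1110 kBq each) given in parallel via tail vein, n = 4 per group. Killed at 1, 3, 6, 12, 24 h. Tumor, main tissues and whole blood weighed and gamma-counted. Values as %ID/g (thyroid %ID/organ), mean ± s.d.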

SCLC tumors (H446) [7] = assay: Therapeutic efficacy against SCLC; type: in vivo, BALB/c nude mice; details: for tumor growth compared with the PBS control group: n = 6–10
In short: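 Xenografts were s.c. H446 (1 × 10^7 cells) in male BALB/c nude mice, randomized 2 weeks post-inoculation. Tumor size and weight were tracked for 30 days (n = 6–10), and tumor volumes were analysed by one-way ANOVA. At day 30, formalin-fixed tumors had H&E and γH2AX immunofluorescence.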

[8] = Adverse effects in SCLC tumor-bearing mice; type: in vivo, BALB/c nude mice
In short: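 H446 cells (1 × 10^7 in 0.2 mL PBS) were implanted s.c. in the left shoulder of male BALB/c nude mice aged 4–5 weeks (20 ± 1 g). Mice were randomized at 2 weeks and given i.v. tail-vein PBS, unlabeled peptide 5 mg/kg, or test compound (370 kBq, 1110 kBq, or 370 kBq on days 0, 3 and 7). Body weight was followed for 30 days. Blood counts were taken on days 14 and 28 (n = 4). ALT, AST, BUN and Cr were measured on day 28. Liver, spleen, kidney, stomach and lung were H&E-stained at day 30.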

SCLC tumors (H446) [9] = assay: MHC-I and calreticulin expression in SCLC tumors; type: in vivo, BALB/c nude mice; details: 1110 kBq administration group, day 1, 4, and 8
In short: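 In nude mice bearing s.c. H446 tumors, test compound was given i.v. as 1110 kBq once or 370 kBq on days 0, 3 and 7, with PBS controls. Tumors were examined on days 1, 4 and 8 after treatment. MHC-I and calreticulin were stained by immunohistochemistry per manufacturer's instructions, and expression was quantified. Three independent experiments were run in triplicate, reported as mean ± s.d.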

[10] = groups A, D (1110 kBq) and E (3 × 370 kBq), day 30
[11] = groups D (1110 kBq) and E (3 × 370 kBq), day 30

Question: Which “radiochemical purity (RCP) after incubation in mouse serum” value [1] does the source give for “N-succinimidyl-3-[^211At]astatobenzoate-Oct [[^211At]SAB-Oct]” here?
Answer: Its value is 93%.

Question: And the “binding ratio to H446 cells in comparison to A549 cells” value (H446 cells [2]; 5 × 10^6 cells in PBS, 3.7 kBq, 37 °C, 1, 3 and 6 h, gamma counter, triplicate)?
Answer: The value was “significantly higher”.

Question: And the “binding ratio to H446 cells with Oct block” value (H446 cells [2]; 100-fold excesses of unlabeled Oct as blocking agent)?
Answer: The value was “markedly decreased”.

Question: What about the “in vitro cytotoxicity to A549 cells” value (A549 cells [3]) of the same substance?
Answer: The value was “specifically killed SSTR2-positive SCLC cells but not low-level SSTR2 A549 cells”.

Question: What about the “γH2AX protein, Western blot, H446 cells” value (H446 cells [4]; 1.85, 3.7, 18.5, or 37 kBq) of the same substance?
Answer: Its value is “visually increased”.

Question: What about the “level of γH2AX in H446 cells compared to PBS” value (H446 cells [4]; 18.5 and 37 kBq, ****P < 0.001) of the same substance?
Answer: The value was “distinct dose-dependent increase”.

Question: And the “γH2AX protein expression, Western blot, A549 cells” value (A549 cells [5]; 1.85, 3.7, 18.5, or 37 kBq)?
Answer: Its value is “slightly expressed only when the dose reached 18.5 or 37 kBq”.

Question: What about the “level of γH2AX in A549 cells compared to PBS” value (A549 cells [5]; 37 kBq, ***P < 0.001, still much lower than in H446) of the same substance?
Answer: The value was “slightly higher”.

Question: What about the “uptake in the lung and intestines” value ([6]; 1110 kBq i.v.) of the same substance?
Answer: Its value is “physiologically high uptake”.

Question: And the “radioactivity uptake in the thyroid” value ([6]; 1110 kBq i.v., 1 to 24 h)?
Answer: Its value is “low radioactivity uptake”.

Question: What about the “stomach uptake at 1 h postinjection” value ([6]; 1110 kBq i.v., 1 h, n = 4, mean ± s.d., gamma counter) of the same substance?
Answer: The value was 17.99 ± 19.65 % ID/g.

Question: And the maximum tumor uptake ([6]; 1110 kBq i.v., 3 h postinjection, n = 4, mean ± s.d.)?
Answer: Its maximum tumor uptake is 11.46 ± 4.35 % ID/g.

Question: And the “radioactivity in all tissues after 24 h” value ([6]; 1110 kBq i.v., 24 h)?
Answer: The value was “Low levels of radioactivity”.

Question: What about the “stomach uptake at 24 h” value ([6]; 1110 kBq i.v., 24 h, n = 4, mean ± s.d.) of the same substance?
Answer: The value was 2.87 ± 0.86 % ID/g.

Question: What about the deastatination in vivo ([6]; observed in the spleen, lung, and stomach) of the same substance?
Answer: Its deastatination in vivo is “slight deastatination”.

Question: What about the “tumor cell necrosis in H&E assay” value (SCLC tumors (H446) [7]; 1110 kBq, day 30, compared with PBS and unlabeled octreotide groups) of the same substance?
Answer: Its value is “highest cell necrosis”.

Question: What about the “clusters of γH2AX foci in dissected tumors” value (SCLC tumors (H446) [7]; 1110 kBq, day 30 after injection) of the same substance?
Answer: The value was “still visible”.

Question: What about the “tumor growth compared with the PBS control group” value (SCLC tumors (H446) [7]; group C, single i.v. injection 370 kBq, monitored 30 days) of the same substance?
Answer: The value was “significantly inhibited”.

Question: And the “tumor growth compared with the PBS control group” value (SCLC tumors (H446) [7]; group D, single i.v. injection 1110 kBq, monitored 30 days)?
Answer: The value was “significantly inhibited”.

Question: What about the “tumor growth compared with the PBS control group” value (SCLC tumors (H446) [7]; group E, 3 times 370 kBq on days 0, 3, and 7, monitored 30 days) of the same substance?
Answer: Its value is “significantly inhibited”.

Question: What about the “liver or kidney biochemical function” value ([8]; 1110 kBq) of the same substance?
Answer: Its value is “did not significantly alter”.

Question: What about the “leukocytopenia or weight loss” value ([8]; 1110 kBq doses) of the same substance?
Answer: The value was “not observed”.

Question: And the leukocytopenia ([8]; 1110 kBq group, day 28)?
Answer: Its leukocytopenia is “No leukocytopenia”.

Question: And the Bun values ([8]; 1110 kBq, day 28, P > 0.05)?
Answer: Its Bun values is “trend of decreased Bun values”.

Question: And the “blood cells (leukocyte, lymphocyte, thrombocyte, erythrocyte counts, hematocrit, hemoglobin)” value ([8]; day 14 and day 28 postinjection, 1110 kBq or multiple dosing, n = 4)?
Answer: Its value is “no significant change”.

Question: What about the “difference in ALT and AST concentrations between each group” value ([8]; day 28, P > 0.05, groups A–E) of the same substance?
Answer: Its value is “not significant”.

Question: What about the “difference in Bun and Cr concentrations between treatments” value ([8]; day 28, P > 0.05, groups A–E) of the same substance?
Answer: Its value is “not significant”.

Question: And the “liver H&E” value [8, 10]?
Answer: Its value is “No obvious morphological difference”.

Question: What about the “lung H&E” value [8, 10] of the same substance?
Answer: The value was “no obvious abnormalities”.

Question: What about the “kidney H&E” value [8, 11] of the same substance?
Answer: The value was “brush border of a few renal tubular epithelial cells was slightly exfoliated”.

Question: What about the “stomach H&E” value [8, 11] of the same substance?
Answer: The value was “mild exfoliation of extensive mucosal epithelium”.

Question: And the “expression of MHC-I and calreticulin in tumor over time” value (SCLC tumors (H446) [9])?
Answer: The value was “first increasing and then decreasing”.
